Tests used:
[1] = test system: TfR; conditions: cited from earlier work
[2] = test system: U87MG cells with transferrin receptors blocked by excess T7-PEG4-N3; assay: T7 competition assay: transferrin receptor blocking studies; type: cell-based; conditions: Homo sapiens, U-87 MG, read-out: IC50 at 72 h in TfR-blocked U87MG cells
Procedure, shortened: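 U87MG cells were seeded at 1 × 10^4/well and grown 24 h. Medium was replaced with medium containing a 10-fold molar excess of azido-PEG4-T7 peptide relative to conjugate for 1 h. Cells were then exposed to 5–160 nM test compound. Controls were medium, 0.05% DMSO and peptide alone. XTT read-out at 72 h, A450 relative to controls, n = 4. IC50 from concentration–response curve fit.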

[3] = cited from earlier work
[4] = test system: U87MG cells; assay: XTT cytotoxicity assay; type: cell-based, Human; conditions: for cytotoxicity on U87MG cells at 24 h: XTT assay, 24 h exposure, 5-160 nM, n = 4
Procedure, shortened: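 U87MG cells were kept in EMEM with 10% FBS and 1% penicillin–streptomycin at 37 °C, 5% CO2. Cells were seeded at 1 × 10^4/well and treated after 24 h with 5–160 nM test compound at 37 °C. At 24 and 72 h, XTT with electron coupling reagent was added for 3 h, then A450 was read. Values were normalized to untreated cells. Controls were 0.05% DMSO and medium. Mean ± SD, n = 4. IC50 from concentration–response curve fit.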

[5] = Control incubation in enzyme-free reaction buffer pH 6.0; type: physicochemical; conditions: enzyme free buffer pH 6.0, 37 °C, 24 h, 183 μM conjugate, RP-HPLC, n = 3
Procedure, shortened: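 Enzyme-free control run alongside the cathepsin B cleavage assay. Reaction buffer was 150 mM sodium acetate, 12 mM EDTA and 24 mM DTT, pH 6.0. Conjugate was added from a DMSO stock to 183 μM final and incubated at 37 °C. Aliquots were taken over 0–24 h for RP-HPLC. Peak areas at the retention times of pure drug and conjugate tracked conjugate loss and free drug appearance.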

[6] = Stability in phosphate buffer saline pH 7.4; type: physicochemical; conditions: PBS pH 7.4 with 2% DMSO, 196 μM conjugate, 37 °C, 0-24 h, HPLC, n = 3
Procedure, shortened: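 Conjugate in PBS pH 7.4 with 2% DMSO, 196 μM final, held at 37 °C. Aliquots were withdrawn at time points over 0–24 h and analysed by HPLC. Results were plotted as areas of intact conjugate and of released free drug over time (n = 3).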

Compound | binding affinity for TfR relative to Tf [1] | IC50 [2] [µM] | potency compared to irinotecan [3] | IC50 ([4]; Homo sapiens, U-87 MG, 72 h, read-out: IC50 on U87MG cells at 72 h) [µM] | cytotoxicity on U87MG cells at 24 h [4] | release of free SN-38 in enzyme free buffer [5] | stability in phosphate-buffered saline [6]
His-Ala-Ile-Tyr-Pro-Arg-His [T7 peptide] | comparable to that of Tf | – | – | – | – | – | –
CCc1c2c(nc3ccc(O)cc13)-c1cc3c(c(=O)n1C2)COC(=O)[C@]3(O)CC [SN-38, 7-Ethyl-10-hydroxycamptothecin] | – | 0.0276 | 100–1000 times | 0.0264 | did not exert pronounced cytotoxicity | – | –
CCc1c2c(nc3ccc(OCc4ccc(NC(=O)[C@H](C)NC(=O)[C@@H](NC(=O)CCCCCNC(=O)COCCOCCOCCNC(=O)CCCCC(=O)N5Cc6ccccc6-c6c(nnn6CCOCCOCCOCCOCCC(=O)N[C@@H](Cc6c[nH]cn6)C(=O)N[C@@H](C)C(=O)N[C@H](C(=O)N[C@@H](Cc6ccc(O)cc6)C(=O)N6CCC[C@H]6C(=O)N[C@@H](CCCNC(=N)N)C(=O)N[C@@H](Cc6c[nH]cn6)C(=O)O)[C@@H](C)CC)-c6ccccc65)C(C)C)cc4)cc13)-c1cc3c(c(=O)n1C2)COC(=O)[C@]3(O)CC [Compound T7-SN-38] | – | – | – | – | did not exert pronounced cytotoxicity | No free SN-38 was observed | very minimal decomposition or cleavage

From PMC10795035 (ACS Omega, 2024)
